The results in this text go back to ChEMBL document CHEMBL1817575, “Extended targeting potential and improved synthesis of Microcin C analogs as antibacterials” (Bioorg Med Chem, 2011).

The source made the active and inactive calls. No cut-off for these calls is given here. Residues, ends and D or L forms follow the SMILES beside them. *: point of attachment. X7 = CC[C@H](C)[C@H](N*)C(=O)NS(=O)(=O)OC[C@H]1O[C@@H](n2cnc3c(N)ncnc32)[C@H](O)[C@@H]1O; NHTrityl = c1ccc(C(N*)(c2ccccc2)c2ccccc2)cc1; Pbf = Cc1c(C)c(S(=O)(=O)*)c(C)c2c1OC(C)(C)C2; tBu = CC(C)(C)*; For = O=C*

Experiment [1] relates to Escherichia coli. As to the kind of experiment: Antibacterial activity against yej or pepA,B,N-genes disrupted Escherichia coli after 8 hrs. The experiment is classed as functional, organism-based. The essentials:
(§1)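 Overnight LB cultures were regrown in fresh LB, with or without 5 mM L-arabinose, to OD600 0.1. Compounds were serially titrated in 96-well plates in LB with or without 5 mM L-arabinose, and cells were added. Plates were incubated at 37 °C, and growth inhibition was read as OD600 after 8 h.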

Experiment [2] has as its system Escherichia coli. As to the kind of experiment: Antibacterial activity against Escherichia coli Ara-Yej (BW39758) at <= 0.63 uM after 8 hrs. The experiment is classed as functional, organism-based. In a few lines:
as §1

Regarding `CC[C@H](C)[C@H](NC(=O)[C@H](C)NC(=O)[C@H](CC(=O)NC(c1ccccc1)(c1ccccc1)c1ccccc1)NC(=O)CNC(=O)[C@@H](NC(=O)[C@H](CCCNC(=N)NS(=O)(=O)c1c(C)c(C)c2c(c1C)CC(C)(C)O2)NC(=O)[C@H](CCSC)NC=O)[C@@H](C)OC(C)(C)C)C(=O)NS(=O)(=O)OC[C@H]1O[C@@H](n2cnc3c(N)ncnc32)[C@H](O)[C@@H]1O` (For-MR(Pbf)T(tBu)GD(NHTrityl)A-X7), the outcome with Escherichia coli [1] was inactive. For the same compound, in the experiment on Escherichia coli [2], the result was Active.
